{"source": "paper PMC2939291", "about": "(Experimental parasitology, 2010)", "key": {"[1]": {"test_system": "egfp transfected Leishmania amazonensis amastigotes in THP-1 cells", "assay": "microbe, parasite or virus in culture", "assay_type": "cell-based"}, "[2]": {"test_system": "egfp transfected Leishmania amazonensis amastigotes in PBMC derived macrophages", "assay": "microbe, parasite or virus in culture", "assay_type": "cell-based"}, "[3]": {"test_system": "Leishmania amazonensis infected cells", "assay": "Infection measured by standard Giemsa staining of cells", "assay_type": "cell-based"}, "[4]": {"test_system": "GFP-transfected Leishmania (Viannia) panamensis amastigotes in U937 cell line", "conditions": "L. (V.) panamensis in U937 cells, GFP flow cytometry; ref Varela et al., 2009; cited from earlier work"}, "[5]": {"conditions": "standard doses (0.3 mg/kg days 1 and 2, increasing to 0.5 mg/kg) during clinical therapy; ref Atkinson, Jr. and Bennett, 1978; cited from earlier work"}, "[6]": {"test_system": "human PBMC derived macrophages", "assay_type": "cell-based"}, "THP-1 cells": {"test_system": "THP-1 cells", "assay": "Trypan blue dye exclusion cytotoxicity test, THP-1 cells", "assay_type": "cell-based, human", "how_it_was_run": "(§1)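 Macrophages prepared before testing: THP-1 cells were grown in RPMI 1640 with 10% heat-inactivated FBS at 37°C and 5% CO2, then stimulated with 20 nM PMA. PBMC-derived cells were stimulated with autologous platelet-poor serum. After test compound exposure, clear (viable) and blue cells were counted on a hemocytometer to give percent viability. CC50 came from a variable-slope sigmoidal fit normalised to untreated cells. Assays were run in duplicate.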"}, "[7]": {"test_system": "human PBMC derived macrophages", "assay": "Trypan blue dye exclusion cytotoxicity test, human PBMC derived macrophages", "assay_type": "cell-based", "how_it_was_run": "as §1"}}, "note": "Like-named read-outs stand apart in the source and are kept apart here."}
{"compound": "C[C@@H]1[C@H](O)[C@@H](C)/C=C/C=C/C=C/C=C/C=C/C=C/C=C/[C@H](O[C@@H]2O[C@H](C)[C@@H](O)[C@H](N)[C@@H]2O)C[C@@H]2O[C@](O)(C[C@@H](O)C[C@@H](O)[C@H](O)CC[C@@H](O)C[C@@H](O)CC(=O)O[C@H]1C)C[C@H](O)[C@H]2C(=O)O", "note": "[Amphotericin B, amphotericin B]", "values": [{"measurement": "EC50", "setting": "[1]; Leishmania amazonensis, THP-1", "result": "0.1445 ± 0.0005", "unit": "µg/mL"}, {"measurement": "Selective Index (SI)", "setting": "[1]; THP-1 cells, ratio of EC50 and CC50", "result": 105.2}, {"measurement": "EC50", "setting": "[2]; Leishmania amazonensis, in Homo sapiens", "result": "0.179 ± 0.035", "unit": "µg/mL"}, {"measurement": "Selective Index (SI)", "setting": "[2]; human PBMC derived macrophages, ratio of EC50 and CC50", "result": 355.9}, {"measurement": "Selective Index (SI)", "setting": "[2]; human PBMC derived macrophages, ratio of EC50 and CC50, listed as amphotericin B", "result": 356}, {"measurement": "EC50", "setting": "[3]", "result": 0.074, "unit": "µg/mL"}, {"measurement": "EC50", "setting": "[4]", "result": 0.078, "unit": "µg/mL"}, {"measurement": "serum level", "setting": "[5]", "result": "above 0.2 μg/ml"}]}
{"compound": "CCCCCCCCCCCCCCCCOP(=O)([O-])OCC[N+](C)(C)C", "note": "[Miltefosine, miltefosine]", "values": [{"measurement": "Selective Index (SI)", "setting": "[1]", "result": 1.51}, {"measurement": "Selective Index (SI)", "setting": "[2]", "result": 6.13}, {"measurement": "toxicity against the macrophages", "setting": "[6]", "result": "significant toxicity"}]}
{"compound": "O.O.O.O.O.O.O.O.O.O=C([O-])[C@@H]1[O][Sb](=[O])([O][Sb]2(=[O])[O][C@H]([C@H](O)CO)[C@H](O)[C@H](C(=O)[O-])[O]2)[O][C@H]([C@H](O)CO)[C@@H]1O.[Na+].[Na+].[Na+]", "note": "(stereo partly drawn) [Sodium stibogluconate, sodium stibogluconate]", "values": [{"measurement": "EC50", "setting": "[2]; human PBMC derived macrophages, GFP fluorescence", "result": "194.8 ± 36.4", "unit": "µg/mL"}, {"measurement": "CC50", "setting": "THP-1 cells", "result": "4600 ± 1100", "unit": "µg/mL"}, {"measurement": "CC50", "setting": "[7]", "result": "6300 ± 2800", "unit": "µg/mL"}]}
{"compound": "meglumine antimoniate", "values": [{"measurement": "EC50", "setting": "[4]", "result": 20, "unit": "µg/mL"}]}
